Some results are limits rather than exact numbers.

Data set [1] concerns Mus musculus. The data set is described as follows: Toxicity in KM mouse implanted with mouse H22 cells assessed as body weight level at 65 mg/kg administered daily through oral gavage after 8 days (reference value: 21.7 to 22.3 g). It counts as organism-based. The conditions noted are these: in vivo, 192 h.
For data set [2], the system named is Plasma. The data set is described as follows: Cmax in Sprague-Dawley rat plasma assessed as FDUR formation at 52.17 mg/kg administered through oral gavage measured up to 24 hrs by HPLC-MS/MS analysis. It counts as ADME, organism-based. On the set-up: dose 52.17 mg/kg, route oral. Conditions: in vivo. Summed up:
(§1)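 Male Sprague-Dawley rats (220 ± 20 g), single gavage of 0.096 mmol/kg. FDUR was dosed in H2O; the prodrugs were dosed in 20% hydroxypropyl-β-cyclodextrin. n = 3 per time point, sampled at 0.25–24 h. Plasma (EDTA-K2, cardiac puncture) and freeze-clamped liver were homogenized in 20 mM EDTA-K2/70% MeOH. Analytes measured by HPLC-MS/MS in ESI negative mode.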

In data set [3] the test system is H22. Kind of data set: Antitumor activity against mouse H22 cells implanted in KM mouse assessed as tumor growth inhibition at 130 mg/kg administered daily through oral gavage after 8 days. It counts as functional. The conditions noted are these: 192 h. Summed up: (§2)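 Syngeneic H22 hepatoma: 2 × 10⁶ cells injected s.c. in the axilla (0.9% saline) of female KM mice, n = 10 per group. From day 2, daily oral gavage for 8 days. Test agent given in 35% PEG400; sorafenib suspended in 0.5% CMC-Na. Tumor weight taken on day 8; inhibition rate calculated versus the vehicle group.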

The nature of data set [4]: Half life in dog plasma by HPLC-MS/MS analysis. Type of data set: ADME, cell-free, Canis lupus familiaris. The essentials: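 Compound at 1 μg/mL final in dog or human plasma, 37 °C. Sampled at 0–24 h and quenched with ice-cold MeOH containing internal standard. Parent measured by LC-MS/MS in ESI negative mode; t1/2 calculated from percent remaining versus 0 h.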
The nature of data set [5]: Half life in rat plasma by HPLC analysis. It counts as ADME, cell-free. Summed up:
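Rat plasma, 37 °C. Compound added from a 2.5 mM stock, sampled at 0–24 h, quenched with MeOH. Analyzed by HPLC-UV at 267 nm (C8 column, MeOH:H2O 68:32). Triplicate samples.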

Data set [6] is described as follows: Cytotoxicity against human LO2 cells assessed as reduction in cell viability after 72 hrs by MTT assay. Type of data set: cell-based. Conditions: L02, 72 h. The essentials:
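Cells in RPMI-1640 with 10% FBS, seeded at 4 × 10³ per well and attached for 24 h. Compound (DMSO ≤0.5% final) added for 72 h at 37 °C, 5% CO2. Viability read by MTT. IC50 set against 0.5% DMSO-treated cells taken as 100% viable. Mean of two independent experiments, each run in triplicate.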

Data set [7] concerns Liver. The data set is described as follows: Drug metabolism in Sprague-Dawley rat liver S9 fraction assessed as (S)-2-((R)-(((2R,3S,5R)-5-(5-fluoro-2,4-dioxo-3,4-dihydropyrimidin-1(2H)-yl)-3-hydroxytetrahydrofuran-2-yl)methoxy)(2-methylbenzyloxy)phosphorylamino)propanoate formation at 20 ug/mL after 20 mins by HPLC-MS/MS analysis in absence of NADPH. Type of data set: ADME. The conditions noted are these: s9, 20 min. Summed up:
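Rat liver S9 (10 mg/mL) incubated with compound at 20 μg/mL. Parent, intermediate A and FdUMP followed over time by HPLC-MS/MS. Negative control run without NADPH.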

Data set [8] deals with Liver. Kind of data set: Cmax in Sprague-Dawley rat liver assessed as (S)-2-((R)-(((2R,3S,5R)-5-(5-fluoro-2,4-dioxo-3,4-dihydropyrimidin-1(2H)-yl)-3-hydroxytetrahydrofuran-2-yl)methoxy)(2-methylbenzyloxy)phosphorylamino)propanoate formation at 52.17 mg/kg administered through oral gavage measured up to 24 hrs by HPLC-MS/MS analysis. It counts as ADME, organism-based. The conditions noted are these: in vivo. Also noted: dose 52.17 mg/kg, route oral. The essentials:
as §1

The test system of data set [9] is Liver. Kind of data set: Cmax in Sprague-Dawley rat liver assessed as 5-FU formation at 52.17 mg/kg administered through oral gavage measured up to 24 hrs by HPLC-MS/MS analysis. It counts as ADME, organism-based. Also noted: dose 52.17 mg/kg, route oral. Conditions: in vivo. The essentials: as §1
The subject of data set [10] is H22. The data set is described as follows: Antitumor activity against mouse H22 cells implanted in KM mouse assessed as tumor growth inhibition at 65 mg/kg administered daily through oral gavage after 8 days. Conditions: 192 h. It counts as functional. The essentials: as §2
For data set [11], the system named is Liver. Kind of data set: Drug metabolism in Sprague-Dawley rat liver assessed as o-methylhippuric acid formation. It counts as ADME, tissue-based.
In data set [12] the test system is Mus musculus. Kind of data set: Toxicity in KM mouse assessed as damage to lung at 2 to 3 g/kg, administered through oral gavage after 15 days. The conditions noted are these: in vivo, 360 h.
Data set [13] can be described thus: Ratio of metabolite A AUC (infinity) in Sprague-Dawley rat liver to (S)-2-((R)-(((2R,3S,5R)-5-(5-fluoro-2,4-dioxo-3,4-dihydropyrimidin-1(2H)-yl)-3-hydroxytetrahydrofuran-2-yl)methoxy)(2-methylbenzyloxy)phosphorylamino)propanoate AUC (infinity) in Sprague-Dawley rat plasma at 52.17 mg/kg administered through oral gavage. Type of data set: ADME, organism-based. The conditions noted are these: in vivo.

Data set [14] has as its system Liver. The data set is described as follows: AUC (infinity) in Sprague-Dawley rat liver assessed as FdUMP formation at 52.17 mg/kg administered through oral gavage measured up to 24 hrs by HPLC-MS/MS analysis. Type of data set: ADME, organism-based. On the set-up: dose 52.17 mg/kg, route oral, time infinity. The conditions noted are these: in vivo. Summed up:
as §1

Data set [15] deals with Mus musculus. Kind of data set: Toxicity in KM mouse assessed as damage to heart at 2 to 3 g/kg, administered through oral gavage after 15 days. The conditions noted are these: in vivo, 360 h.
Data set [16] concerns Liver. The data set is described as follows: AUC (infinity) in Sprague-Dawley rat liver assessed as FDUR formation at 52.17 mg/kg administered through oral gavage measured up to 24 hrs by HPLC-MS/MS analysis. It counts as ADME, organism-based. On the set-up: dose 52.17 mg/kg, route oral, time infinity. Conditions: in vivo. Summed up:
as §1

For data set [17], the system named is Plasma. The data set is described as follows: AUC (infinity) in Sprague-Dawley rat plasma assessed as (S)-2-((R)-(((2R,3S,5R)-5-(5-fluoro-2,4-dioxo-3,4-dihydropyrimidin-1(2H)-yl)-3-hydroxytetrahydrofuran-2-yl)methoxy)(2-methylbenzyloxy)phosphorylamino)propanoate formation at 52.17 mg/kg administered through oral gavage measured up to 24 hrs by HPLC-MS/MS analysis. Type of data set: ADME, organism-based. Also noted: dose 52.17 mg/kg, time infinity, route oral. The conditions noted are these: in vivo. The essentials: as §1

In general, Cmax refers to the maximum level reached in the sampled fluid or tissue. What is called inhibition in vivo is the relative decrease from the control value, in per cent. The half-life is how long it takes for the measured level to halve. The low end stands for fast loss, the high end for slow loss. As usually defined, the IC50 is the concentration needed to halve the response being measured. As for `Cc1ccccc1CO[P@](=O)(N[C@@H](C)C(=O)OC(C)C)OC[C@H]1O[C@@H](n2cc(F)c(=O)[nH]c2=O)C[C@@H]1O`, the figures for the Activity in data set [1], in [12] and in data set [15] were 25.9 g, “Non-toxic” and “Non-toxic”, respectively. Further, the figures for the Cmax in data set [2], in data set [8] and in data set [9] were 17 ng/mL, 3673 ng/g and 139 ng/g, respectively. Also, the inhibition in vivo at 130 mg/kg in [3] was 61.7%. Further, the half-life in data set [4] was more than 24 h; in [5], less than 4.98 min. In addition, the IC50 in data set [6] was 412 µM. Further, the Drug metabolism entry in data set [7] and in data set [11] was “metabolite_detected” throughout. The inhibition in vivo at 65 mg/kg in [10] came out at 44.2%. The “Ratio AUC” value in data set [13] was determined as 17.4. The results for the AUC in data set [14], in data set [16] and in data set [17] were 543 ng·h/g, 1541 ng·h/g and 316 ng·h/mL, respectively.

Source of the values: ChEMBL document CHEMBL3813647, “Discovery of an Orally Active and Liver-Targeted Prodrug of 5-Fluoro-2'-Deoxyuridine for the Treatment of Hepatocellular Carcinoma” (J Med Chem, 2016).
